Test results published in ChEMBL document CHEMBL1123247, “Nucleoside conjugates. 7. Synthesis and antitumor activity of 1-beta-D-arabinofuranosylcytosine conjugates of ether lipids” (J Med Chem, 1986).

Tests used:
Type in all cases: functional, Mus musculus
L1210 [1] = assay: Antitumor activity was determined against the ip implanted L1210 leukemia in mice by range in survival days at 300 mg/kg (treatment of 1qd schedule) dosage; Range is 14->45; conditions: route intraperitoneal
Procedure, shortened: (§1)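 DBA/2J mice, 23-28 g, in groups of 6, were inoculated ip with 1×10^6 L1210 cells on day 0. Dosing was ip starting 24 h later on the stated daily schedules. Conjugates were given as sonicated solutions and reference prodrugs as suspensions in 0.9% NaCl with 0.5% Tween-80. Mice were observed daily until death or 45 days. Median survival T/C was calculated from survivors per NCI protocols.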

L1210 [2] = assay: Antitumor activity was determined against the ip implanted L1210 leukemia in mice by change in […] at 300 mg/kg (treatment of 1qd schedule) dosage; conditions: route intraperitoneal
Procedure, shortened: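 DBA/2J mice, 6 per group (wt 23-28 g), inoculated ip with 1×10^6 L1210 cells on day 0. Treatment was given ip in 0.9% NaCl with 0.5% Tween-80, starting 24 h later. Weight change was taken on day 8. Mice were observed daily until death or 45 days. Median survival T/C and %ILS = (T/C − 1) × 100 came from survivors per NCI protocols, and 45-day survivors were counted.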

L1210 [3] = assay: Antitumor activity against ip implanted L1210 leukemia in mice expressed as active dose range (1-5qd treatment schedule) required to produce increase in life span by >25% was determined; Range is 10-80
Procedure, shortened: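 DBA/2J mice, groups of 6 (23-28 g), were inoculated ip with 1 × 10^6 L1210 cells on day 0. Dosing was ip from 24 h, in 0.9% NaCl with 0.5% Tween-80 (sonicated solution or suspension). Mice were observed daily until death or day 45. Median survival T/C followed NCI protocols, and ILS = (T/C − 1) × 100. Active range means doses giving ILS ≥25%; optimal dose means greatest ILS.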

P388 [4] = assay: Antitumor activity was determined against the ip implanted P388 leukemia in mice by range in survival days at 133 mg/kg (treatment of 1,5,9qd schedule) dosage; Range is 23->45; conditions: route intraperitoneal
L1210 [5] = assay: Antitumor activity was determined against the ip implanted L1210 leukemia in mice by range in survival days at 80 mg/kg (treatment of 1-5qd schedule) dosage; Range is 21-30; conditions: route intraperitoneal; procedure, shortened: as §1
L1210 [6] = assay: Antitumor activity against the ic implanted L1210 lymphoid leukemia in mice expressed as optimal dose (1, 5, 9qd treatment schedule) required to produce greatest increase in life span was determined
Procedure, shortened: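 DBA/2J mice, groups of 6 (26-32 g), got 1 × 10^5 L1210 cells ic on day 0. Dosing was ip starting 24 h later, as a sonicated solution or suspension in 0.9% NaCl with 0.5% Tween-80, over a wide dose range. Mice were followed daily until death. Median survival T/C was taken from survivors per NCI protocols, and ILS = (T/C − 1) × 100. Active range means doses giving ILS ≥25%; optimal dose means greatest ILS.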

P388 [7] = assay: Antitumor activity was determined against the ip implanted P388 leukemia in mice by range in survival days at 500 mg/kg (treatment of 1qd schedule) dosage; Range is 23->45; conditions: route intraperitoneal
P388 [8] = assay: Antitumor activity was determined against the ip implanted P388 leukemia in mice by 45-day survivors in mice at 67 mg/kg (treatment of 1,5,9qd schedule) dosage; conditions: route intraperitoneal
Procedure, shortened: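 DBA/2J mice, 23-33 g, in groups of 6, were inoculated ip with 1×10^6 P388 cells on day 0. Dosing was ip from 24 h on the stated schedules, in 0.9% NaCl with 0.5% Tween-80 (sonicated solution or suspension). Survival was followed daily until death or 45 days. Median T/C was calculated from survivors per NCI protocols, with ILS = (T/C − 1) × 100.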

L1210 [9] = assay: Antitumor activity was determined against the ip implanted L1210 leukemia in mice by 45-day survivors in mice at 200 mg/kg (treatment of 1-5qd schedule) dosage; conditions: route intraperitoneal
Procedure, shortened: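 DBA/2J mice in groups of 6 (wt 23-28 g) were inoculated ip with 1×10^6 L1210 cells on day 0. Dosing was ip from 24 h, in 0.9% NaCl with 0.5% Tween-80 (conjugates sonicated), across a range of doses. Mice were observed daily until death or 45 days. Median T/C was computed from survivors per NCI protocols, and ILS = (T/C − 1)×100.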

L1210 [10] = assay: Antitumor activity was determined against the ic implanted L1210 lymphoid leukemia in mice by range in survival days at 300 mg/kg (treatment of 1-5qd schedule) dosage; Range is 15-18

CCCCCCCCCCCCCCCC(=O)OC[C@H](COP(=O)(O)OP(=O)(O)OC[C@H]1O[C@@H](n2ccc(N)nc2=O)[C@@H](O)[C@@H]1O)OC(=O)CCCCCCCCCCCCCCC
Range (L1210 [1]): 14
Weight change (L1210 [2]): -0.62 g mouse-1
Active dose range (L1210 [3]): 10 mg/kg/day

CCCCCCCCCCCCCCCCOCC(COP(=O)(O)OP(=O)(O)OC[C@H]1O[C@@H](n2ccc(N)nc2=O)[C@@H](O)[C@@H]1O)OC(=O)CCCCCCCCCCCCCCC (mixture of isomers)
Range (P388 [4]): 23
Range (L1210 [5]): 21
Optimal dose (L1210 [6]): 167 mg

CCCCCCCCCCCCCCCCCCOCC(COP(=O)(O)OP(=O)(O)OC[C@H]1O[C@@H](n2ccc(N)nc2=O)[C@@H](O)[C@@H]1O)OC(=O)CCCCCCCCCCCCCCC (mixture of isomers)
Range (P388 [7]): 23
Survivors (P388 [8]): 0

Nc1ccn([C@@H]2O[C@H](CO)[C@@H](O)[C@@H]2O)c(=O)n1 [CYTARABINE]
Survivors (L1210 [9]): 0
Range (L1210 [10]): 15
